Measured values from ChEMBL document CHEMBL2346560, “Structure and function of a potent lipopolysaccharide-binding antimicrobial and anti-inflammatory peptide” (J Med Chem, 2013).
Values after ≈ are worked out from the molar mass of the structure shown. Active and inactive are the calls of the source. The rule behind the calls is not given here. Bridge positions count the residues as written; N and C are the ends. Peptide text beside a SMILES is read from it.

Legend:
[1] = tested on: Staphylococcus aureus; experiment: Antibacterial activity against Staphylococcus aureus ATCC 2592 after 16 hrs by broth dilution method; format: functional; conditions: ATCC 2592, 16 h
Summary of the method: (§1)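 MIC read-out, reported in µg/mL with µM equivalents. Each value is the mean of three independent experiments, each run in duplicate.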

[2] = tested on: Escherichia coli; experiment: Antibacterial activity against Escherichia coli ATCC 25922 treated with PBS after 16 hrs by broth dilution method; format: functional; conditions: ATCC 25922, 16 h
Summary of the method: (§2)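 Salt sensitivity of the MIC. Peptide was tested in water, NaCl, CaCl2, MgCl2 or PBS (Na2HPO4-NaH2PO4, pH 7.4), with every salt at 150 mM. Values are means of three independent experiments, each run in duplicate.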

[3] = tested on: RAW264.7; experiment: Antiinflammatory activity in mouse RAW264.7 cells assessed as inhibition of LPS-induced NFkappaB translocation from cytoplasm to nucleus preincubated for 1 hr prior to LPS-challenge measured after 3 hrs by Western blotting analysis; format: functional, cell-based
Summary of the method: (§3)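 RAW 264.7 cells (1 × 10^6/well) were serum-starved in RPMI-1640 for 16 h. They were pretreated with peptide (0, 5, 10, 20 µg/mL) for 1 h, then given LPS (E. coli 055:B5, 0 or 100 ng/mL) for 3 h. Cells were washed in ice-cold PBS, and cytoplasmic or nuclear fractions were blotted for TLR4, JNK, NF-κB p65 and β-actin. Control was LPS alone.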

[4] = tested on: Escherichia coli; experiment: Bactericidal activity against Escherichia coli ATCC 25922 at 5 times MIC after 5 mins by colony counting assay (reference value: 47.7 CFU); format: functional
[5] = tested on: Escherichia coli; experiment: Bactericidal activity against Escherichia coli ATCC 25922 at 5 times MIC after 10 mins by colony counting assay (reference value: 58.3 CFU); format: functional
[6] = tested on: Escherichia coli; experiment: Antibacterial activity against Escherichia coli ATCC 25922 assessed as cell swelling after 30 mins by scanning electron microscopic analysis; format: functional, organism-based
Summary of the method: (§4)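 E. coli (about 2 × 10^7 CFU/mL) was exposed to peptide at 1 × MIC, 37 °C, 30 min, beside an untreated control. Cells were pelleted, fixed in 2.5% buffered glutaraldehyde (4 °C, 2 h), post-fixed in 1% osmium tetroxide (2 h), dehydrated through graded ethanol, frozen in tert-butyl alcohol and vacuum-dried, then imaged by SEM.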

[7] = tested on: RAW264.7; experiment: Antiinflammatory activity in mouse RAW264.7 cells assessed as inhibition of LPS-induced TNF alpha production after 24 hrs by ELISA; format: functional, cell-based
Summary of the method: (§5)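 RAW 264.7 cells (2 × 10^5) were plated and allowed to adhere. They were given peptide (2.5, 5, 10, 20 µg/mL) with or without LPS (E. coli 055:B5, 20 ng/mL) for 24 h. Supernatant TNF-α, IL-6 and MCP-1 were measured by ELISA at A450. Controls were LPS alone and untreated cells. Mean ± SEM of three separate experiments.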

[8] = tested on: Escherichia coli; experiment: Bactericidal activity against Escherichia coli ATCC 25922 at 5 times MIC after 120 mins by colony counting assay (reference value: 1868.3 CFU); format: functional
[9] = tested on: Candida albicans; experiment: Antifungal activity against ampicillin, benzylpencillin-resistant Candida albicans 08030809 after 16 hrs by broth dilution method; format: functional; conditions: Candida albicans, 08030809, 16 h; summary of the method: as §1
[10] = tested on: Escherichia coli; experiment: Bactericidal activity against Escherichia coli ATCC 25922 at MIC after 5 mins by colony counting assay (reference value: 47.7 CFU); format: functional
[11] = tested on: RAW264.7; experiment: Antiinflammatory activity in mouse RAW264.7 cells assessed as inhibition of LPS-induced NO production after 24 hrs by spectrophotometric analysis; format: functional, cell-based
Summary of the method: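 RAW 264.7 cells (1 × 10^7) in RPMI-1640 with 10% FBS and penicillin/streptomycin were treated with peptide (2.5, 5, 10, 20 µg/mL) with or without LPS (E. coli 055:B5, 100 ng/mL) for 24 h. Medium nitrite was measured with Griess reagent at A540 against a NaNO2 standard curve. Control was LPS alone. Mean ± SEM of three separate experiments.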

[12] = tested on: Pseudomonas aeruginosa; experiment: Antibacterial activity against Pseudomonas aeruginosa ATCC 27853 treated with NaCl after 16 hrs by broth dilution method; format: functional; conditions: ATCC 27853, 16 h; summary of the method: as §2
[13] = Toxicity in human RBC assessed as induction of hemolysis at 12.5 ug/mL after 30 mins relative to control; format: cell-based, Erythrocyte; conditions: red blood cells (RBC), read-out: Activity
Summary of the method: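 Human red blood cells incubated with peptide. Hemoglobin release read as absorbance at 540 nm and expressed against 1% Triton X-100 as positive control.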

[14] = tested on: RAW264.7; experiment: Antiinflammatory activity in mouse RAW264.7 cells assessed as inhibition of LPS-induced TLR4 expression preincubated for 1 hr prior to LPS-challenge measured after 3 hrs by Western blotting analysis; format: functional, cell-based; summary of the method: as §3
[15] = tested on: Escherichia coli; experiment: Bactericidal activity against Escherichia coli ATCC 25922 at 10 times MIC after 120 mins by colony counting assay (reference value: 1868.3 CFU); format: functional
[16] = tested on: Escherichia coli; experiment: Antibacterial activity against Escherichia coli 08A852 assessed as plasma membrane rupture after 30 mins by scanning electron microscopic analysis; format: functional, organism-based; summary of the method: as §4
[17] = tested on: Escherichia coli; experiment: Antibacterial activity against Escherichia coli ATCC 25922 treated with MgCl2 after 16 hrs by broth dilution method; format: functional; conditions: ATCC 25922, 16 h; summary of the method: as §2
[18] = tested on: Escherichia coli; experiment: Bactericidal activity against Escherichia coli ATCC 25922 at MIC after 60 mins by colony counting assay (reference value: 296 CFU); format: functional
[19] = tested on: Escherichia coli; experiment: Bactericidal activity against Escherichia coli ATCC 25922 at 10 times MIC after 60 mins by colony counting assay (reference value: 296 CFU); format: functional
[20] = tested on: RAW264.7; experiment: Cytotoxicity against mouse RAW264.7 cells at <25 ug/mL after 24 hrs by MTT assay; format: cell-based; conditions: raw264.7, 24 h
[21] = tested on: RAW264.7; experiment: Antiinflammatory activity in mouse RAW264.7 cells assessed as inhibition of LPS-induced NFkappaB translocation from cytoplasm to nucleus at 20 ug/mL preincubated for 1 hr prior to LPS-challenge measured after 3 hrs by Western blotting analysis relative to LPS-treated control; format: functional; summary of the method: as §3
[22] = tested on: RAW264.7; experiment: Cytotoxicity against mouse RAW264.7 cells at >25 ug/mL after 24 hrs by MTT assay; format: cell-based; conditions: raw264.7, 24 h
[23] = tested on: Escherichia coli; experiment: Antibacterial activity against Escherichia coli 08A852 assessed as cell swelling after 30 mins by scanning electron microscopic analysis; format: functional, organism-based; summary of the method: as §4
[24] = tested on: Pseudomonas aeruginosa; experiment: Antibacterial activity against Pseudomonas aeruginosa ATCC 27853 treated with CaCl2 after 16 hrs by broth dilution method; format: functional; conditions: ATCC 27853, 16 h; summary of the method: as §2
[25] = tested on: RAW264.7; experiment: Antiinflammatory activity in mouse RAW264.7 cells assessed as inhibition of LPS-induced IL6 production at 20 ug/mL after 24 hrs by ELISA relative to control; format: functional; conditions: RAW264.7, 24 h; summary of the method: as §5
[26] = tested on: Escherichia coli; experiment: Antibacterial activity against Escherichia coli ATCC 25922 treated with CaCl2 after 16 hrs by broth dilution method; format: functional; conditions: ATCC 25922, 16 h; summary of the method: as §2
[27] = tested on: Pseudomonas aeruginosa; experiment: Antibacterial activity against Pseudomonas aeruginosa ATCC 27853 after 16 hrs by broth dilution method; format: functional; conditions: ATCC 27853, 16 h
Summary of the method: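 MIC determined by an earlier in-house method. Values are means of three independent experiments, each run in duplicate.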

[28] = tested on: RAW264.7; experiment: Antiinflammatory activity in mouse RAW264.7 cells assessed as inhibition of LPS-induced TLR4 expression at 20 ug/mL preincubated for 1 hr prior to LPS-challenge measured after 3 hrs by Western blotting analysis relative to LPS-treated control; format: functional; summary of the method: as §3

SMILES: CC[C@H](C)[C@H](NC(=O)[C@H](Cc1cnc[nH]1)NC(=O)[C@H](CO)NC(=O)[C@@H](NC(=O)[C@@H](NC(=O)[C@@H](NC(=O)[C@@H](NC(=O)[C@H](CCCNC(=N)N)NC(=O)[C@H](CC(C)C)NC(=O)[C@H](CCCCN)NC(=O)[C@H](CCC(=O)O)NC(=O)[C@H](CCCCN)NC(=O)[C@H](CC(C)C)NC(=O)[C@H](CCCCN)NC(=O)[C@@H]1CSSC[C@H](NC(=O)[C@H](CCCCN)NC(=O)[C@@H](N)CCCNC(=N)N)C(=O)N[C@@H](CC(N)=O)C(=O)N[C@@H](Cc2ccccc2)C(=O)N[C@@H](CC(C)C)C(=O)N1)[C@@H](C)O)C(C)C)[C@@H](C)CC)[C@@H](C)O)C(=O)N[C@@H](CC(=O)O)C(=O)N[C@@H](CCCCN)C(=O)N[C@H](C(=O)N[C@@H](CC(C)C)C(=O)N[C@@H](CCCNC(=N)N)C(=O)N1CCC[C@H]1C(=O)N[C@@H](CCC(N)=O)C(=O)NCC(=O)O)C(C)C (H-RKCNFLCKLKEKLRTVITSHIDKVLRPQG-OH; disulfide 3-7)
- MIC [1]: 2.74 µM (≈ 9.38 µg/mL)
- MIC [2]: 2.35 µg/mL (≈ 0.686 µM)
- inhibition [3]: Dose-dependent effect
- CFU [4]: 29.7
- CFU [5]: 10
- Activity [6]: Active
- inhibition [7]: Dose-dependent effect
- CFU [8]: 0
- MIC [9]: 1.37 µM (≈ 4.69 µg/mL)
- CFU [10]: 37.3
- inhibition [11]: Dose-dependent effect
- MIC [12]: 9.38 µg/mL (≈ 2.74 µM)
- hemolysis at 0.5 h, 12.5 ug/mL [13]: 2.5%
- inhibition [14]: Dose-dependent effect
- CFU [15]: 0
- Activity [16]: Active
- MIC [17]: 2.35 µg/mL (≈ 0.686 µM)
- CFU [18]: 0
- CFU [19]: 0
- Activity [20]: Non-toxic
- inhibition at 20 µg/mL [21]: 74%
- Activity [22]: Toxic
- Activity [23]: Active
- MIC [24]: 18.8 µg/mL (≈ 5.48 µM)
- inhibition at 20 µg/mL [25]: 86%
- MIC [26]: 2.35 µg/mL (≈ 0.686 µM)
- MIC [27]: 5.48 µM (≈ 18.8 µg/mL)
- inhibition at 20 µg/mL [28]: 85%
